# According to ChEMBL document CHEMBL4024792, “(N-Hydroxycarbonylbenylamino)quinolines as Selective Histone Deacetylase 6 Inhibitors Suppress Growth of Multiple Myeloma in Vitro and in Vivo” (J Med Chem, 2018):
# Calls of active or inactive are those of the source. The calls are words filed in the database; no cut-off is given here.
# Key:
# U-266 [1] = assay: Induction of apoptosis in human U266 cells at 5 uM after 24 hrs by Annexin V/propidium iodide staining based flow cytometry; format: functional, cell-based
# NCI-H929 [2] = assay: Cell cycle arrest in human NCI-H929 cells assessed as accumulation at G0/G1 phase at 5 uM after 24 hrs in presence of bortezomib by propidium iodide staining based flow cytometry (reference value: 49.39%); format: functional
# RPMI-8226 [3] = assay: Cell cycle arrest in human RPMI8226 cells assessed as accumulation at G0/G1 phase at 5 uM after 24 hrs in presence of bortezomib by propidium iodide staining based flow cytometry (reference value: 44.67%); format: functional
# Salmonella typhimurium [4] = assay: Mutagenicity in Salmonella typhimurium TA100 assessed as increase in number of revertant colonies at 3 to 3000 ug/plate in presence of S9 fraction by Ames test; format: toxicity; details: salmonella enterica subsp. enterica serovar typhimurium
# How it was run: (§1)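 Ames test, TA98 and TA100. Overnight broth cultures preincubated 20 min at 35-37 °C with compound (DMSO stock) plus Aroclor 1254-induced rat liver S9 mix or PBS, then plated in top agar with 0.05 mM histidine/biotin. Final 3-3000 µg/plate; revertants counted after 72 h at 37 °C. ≥3-fold over vehicle = mutagenic; ≤50% = cytotoxic.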
# NCI-H929 [5] = assay: Cell cycle arrest in human NCI-H929 cells assessed as accumulation at S phase at 5 uM after 24 hrs by propidium iodide staining based flow cytometry (reference value: 13.5%); format: functional
# [6] = Apparent permeability from apical to basolateral side in human Caco2 cells at 10 uM after 2 hrs by LC-MS/MS analysis; format: ADME, cell-based; details: Caco-2
# How it was run: (§2)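 Caco-2 cells seeded at 8.4 × 10^4 cells/cm2 on polycarbonate inserts for 21 days. For A→B, donor was apical (HBSS/MES pH 6.5, 10 µM compound) and receiver basolateral (HBSS/HEPES pH 7.4). For B→A, donor was basolateral (HBSS/HEPES pH 7.4, 10 µM) and receiver apical (HBSS/MES pH 6.5). Incubated at 37 °C for 2 h. Receiver sampled at 30, 60, 90 and 120 min, donor at 0 and 120 min.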
# Salmonella typhimurium [7] = assay: Mutagenicity in Salmonella typhimurium TA98 assessed as increase in number of revertant colonies at 3 to 3000 ug/plate in absence of S9 fraction by Ames test; format: toxicity; details: salmonella enterica subsp. enterica serovar typhimurium; how it was run: as §1
# RPMI-8226 [8] = assay: Cell cycle arrest in human RPMI8226 cells assessed as accumulation at G2/M phase at 5 uM after 24 hrs in presence of bortezomib by propidium iodide staining based flow cytometry (reference value: 23.94%); format: functional
# [9] = Intrinsic clearance in Sprague-Dawley rat hepatocytes at 10 uM by LC-MS/MS analysis; format: ADME, cell-based, Hepatocyte; details: read-out: CLH
# How it was run: (§3)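 Cryopreserved hepatocytes (Sprague-Dawley rat, beagle dog, human) incubated with compound at 10 µM, 37 °C, for up to 4 h. About 0.5×10^6 cells/well for rat and dog, 0.24×10^6 for human.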
# [10] = Apparent permeability from basolateral to apical side in human Caco2 cells assessed as drug recovery at 10 uM after 2 hrs by LC-MS/MS analysis; format: ADME, cell-based; details: Caco-2, read-out: Drug recovery; how it was run: as §2
# Mus musculus = assay: Toxicity in nude mouse xenografted with human RPMI8226 cells assessed as change in body weight at 30 mg/kg, iv or ip administered for 5 days followed by 2 days off for 35 days; format: organism-based; details: in vivo
# How it was run: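 Male 8-week nude mice implanted sc with 1×10^7 RPMI 8226 cells, randomized at ~200 mm3 (n = 8). […] Vehicle: 0.5% EtOH/0.5% Cremophor in 5% dextran.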
# U-266 [11] = assay: Induction of apoptosis in human U266 cells at 5 uM after 24 hrs in presence of bortezomib by Annexin V/propidium iodide staining based flow cytometry; format: functional, cell-based
# RPMI-8226 [12] = assay: Cell cycle arrest in human RPMI8226 cells assessed as accumulation at sub-G1 phase at 5 uM after 24 hrs in presence of bortezomib by propidium iodide staining based flow cytometry (reference value: 12.25%); format: functional
# Salmonella typhimurium [13] = assay: Mutagenicity in Salmonella typhimurium TA98 assessed as increase in number of revertant colonies at 3 to 3000 ug/plate in presence of S9 fraction by Ames test; format: toxicity; details: salmonella enterica subsp. enterica serovar typhimurium; how it was run: as §1
# [14] = Stability in beagle dog hepatocytes assessed as parent compound remaining at 10 uM after 60 mins by LC-MS/MS analysis; format: ADME, cell-based, Canis lupus familiaris, Hepatocyte; details: read-out: Stability; how it was run: as §3
# NCI-H929 [15] = assay: Induction of apoptosis in human NCI-H929 cells at 5 uM after 24 hrs by Annexin V/propidium iodide staining based flow cytometry; format: functional, cell-based
# RPMI-8226 [16] = assay: Cell cycle arrest in human RPMI8226 cells assessed as accumulation at G0/G1 phase at 5 uM after 24 hrs by propidium iodide staining based flow cytometry (reference value: 44.67%); format: functional
# NCI-H929 [17] = assay: Cell cycle arrest in human NCI-H929 cells assessed as accumulation at sub-G1 phase at 5 uM after 24 hrs in presence of bortezomib by propidium iodide staining based flow cytometry (reference value: 5.59%); format: functional
# RPMI-8226 [18] = assay: Antitumor activity against human RPMI8226 cells xenografted in nude mouse assessed as tumor growth inhibition at 30 mg/kg, iv or ip administered for 5 days followed by 2 days off for 35 days cotreated with bortezomib relative to control; format: functional; details: read-out: TGI
# How it was run: (§4)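 RPMI 8226 cells (1 × 10^7) implanted s.c. in eight-week-old male nude mice. At mean tumor volume 200 mm3, mice randomized into four groups (n = 8). Caliper measurement every 3–4 days, volume L×W²/2. %TGI computed from treated versus control volume changes relative to time 0.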
# Salmonella typhimurium [19] = assay: Mutagenicity in Salmonella typhimurium TA100 assessed as increase in number of revertant colonies at 3 to 3000 ug/plate in absence of S9 fraction by Ames test; format: toxicity; details: salmonella enterica subsp. enterica serovar typhimurium; how it was run: as §1
# U-266 [20] = assay: Cell cycle arrest in human U266 cells assessed as accumulation at S phase at 5 uM after 24 hrs in presence of bortezomib by propidium iodide staining based flow cytometry (reference value: 14.05%); format: functional
# [21] = Stability in Sprague-Dawley rat hepatocytes assessed as parent compound remaining at 10 uM after 60 mins by LC-MS/MS analysis; format: ADME, cell-based, Hepatocyte; details: read-out: Stability; how it was run: as §3
# RPMI-8226 [22] = assay: Antitumor activity against human RPMI8226 cells xenografted in nude mouse assessed as tumor growth inhibition at 30 mg/kg, iv or ip administered for 5 days followed by 2 days off for 35 days relative to control; format: functional; details: read-out: TGI; how it was run: as §4
# RPMI-8226 [23] = assay: Cell cycle arrest in human RPMI8226 cells assessed as accumulation at S phase at 5 uM after 24 hrs by propidium iodide staining based flow cytometry (reference value: 19.53%); format: functional
# U-266 [24] = assay: Cell cycle arrest in human U266 cells assessed as accumulation at G2/M phase at 5 uM after 24 hrs in presence of bortezomib by propidium iodide staining based flow cytometry (reference value: 35.13%); format: functional
# RPMI-8226 [25] = assay: Cell cycle arrest in human RPMI8226 cells assessed as accumulation at sub-G1 phase at 5 uM after 24 hrs by propidium iodide staining based flow cytometry (reference value: 12.25%); format: functional
# RPMI-8226 [26] = assay: Induction of apoptosis in human RPMI8226 cells at 5 uM after 24 hrs by Annexin V/propidium iodide staining based flow cytometry; format: functional, cell-based
compound,measurement,setting,value
O=C(NO)c1ccc(CNc2cccc3cccnc23)cc1,Activity,U-266 [1],Active
same,Activity,NCI-H929 [2],15.77%
same,Activity,RPMI-8226 [3],6.3%
same,Activity,Salmonella typhimurium [4],Non-Toxic
same,Activity,NCI-H929 [5],8.55%
same,"Papp A→B at 2 h, 10 µM",[6],24 ×10⁻⁶ cm/s
same,Activity,Salmonella typhimurium [7],Non-Toxic
same,Activity,RPMI-8226 [8],2.33%
same,CLint scaled at 10 µM,[9],151 mL/min/kg
same,"recovery at 2 h, 10 µM",[10],69%
same,Activity,Mus musculus,Non-Toxic
same,Activity,U-266 [11],Active
same,Activity,RPMI-8226 [12],84.18%
same,Activity,Salmonella typhimurium [13],Non-Toxic
same,"remaining at 1 h, 10 µM",[14],70.6%
same,Activity,NCI-H929 [15],Active
same,Activity,RPMI-8226 [16],41.95%
same,Activity,NCI-H929 [17],74.13%
same,inhibition in vivo at 30 mg/kg,RPMI-8226 [18],86.2%
same,Activity,Salmonella typhimurium [19],Non-Toxic
same,Activity,U-266 [20],7.56%
same,"remaining at 1 h, 10 µM",[21],28.4%
same,inhibition in vivo at 30 mg/kg,RPMI-8226 [22],60.4%
same,Activity,RPMI-8226 [23],15.19%
same,Activity,U-266 [24],21.52%
same,Activity,RPMI-8226 [25],12.88%
same,Activity,RPMI-8226 [26],Active
